The results in this text go back to ChEMBL document CHEMBL3861952, “Donepezil-like multifunctional agents: Design, synthesis, molecular modeling and biological evaluation” (Eur J Med Chem, 2016).

Data set [1] has as its target T1, Amine oxidase [flavin-containing] A (Homo sapiens, UniProt P21397).
T1 sequence (P21397 whole entry): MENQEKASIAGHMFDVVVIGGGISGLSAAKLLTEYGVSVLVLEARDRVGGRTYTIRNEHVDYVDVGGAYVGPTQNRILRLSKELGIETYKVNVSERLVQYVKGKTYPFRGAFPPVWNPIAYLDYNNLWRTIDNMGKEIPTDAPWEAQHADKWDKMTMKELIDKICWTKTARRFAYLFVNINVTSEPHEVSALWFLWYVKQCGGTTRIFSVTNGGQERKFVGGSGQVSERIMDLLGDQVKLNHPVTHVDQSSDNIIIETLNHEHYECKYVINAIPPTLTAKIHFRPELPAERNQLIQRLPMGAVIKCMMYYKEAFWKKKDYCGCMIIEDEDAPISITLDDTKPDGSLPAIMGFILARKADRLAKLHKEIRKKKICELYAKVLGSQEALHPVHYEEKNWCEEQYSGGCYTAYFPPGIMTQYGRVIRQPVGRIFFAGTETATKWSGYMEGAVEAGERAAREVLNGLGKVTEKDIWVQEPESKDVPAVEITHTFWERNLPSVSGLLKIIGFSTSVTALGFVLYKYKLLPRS
Briefly: Inhibition of human recombinant MAOA using p-tyramine as substrate preincubated for 30 mins followed by substrate addition measured for 1 hr by horse-radish peroxidase/amplex red-based fluorometric method.

Data set [2] concerns the target T2, Acetylcholinesterase (Homo sapiens, UniProt P22303). Briefly: Inhibition of human recombinant AChE expressed in HEK293 cells using acetylthiocholine iodide as substrate preincubated for 30 mins followed by substrate addition measured after 30 mins by Ellman's method. (DTNB colorimetry detects thiols as they appear.)
In data set [3] the target is T3, Amine oxidase [flavin-containing] B (Homo sapiens, UniProt P27338).
T3 sequence (P27338 whole entry): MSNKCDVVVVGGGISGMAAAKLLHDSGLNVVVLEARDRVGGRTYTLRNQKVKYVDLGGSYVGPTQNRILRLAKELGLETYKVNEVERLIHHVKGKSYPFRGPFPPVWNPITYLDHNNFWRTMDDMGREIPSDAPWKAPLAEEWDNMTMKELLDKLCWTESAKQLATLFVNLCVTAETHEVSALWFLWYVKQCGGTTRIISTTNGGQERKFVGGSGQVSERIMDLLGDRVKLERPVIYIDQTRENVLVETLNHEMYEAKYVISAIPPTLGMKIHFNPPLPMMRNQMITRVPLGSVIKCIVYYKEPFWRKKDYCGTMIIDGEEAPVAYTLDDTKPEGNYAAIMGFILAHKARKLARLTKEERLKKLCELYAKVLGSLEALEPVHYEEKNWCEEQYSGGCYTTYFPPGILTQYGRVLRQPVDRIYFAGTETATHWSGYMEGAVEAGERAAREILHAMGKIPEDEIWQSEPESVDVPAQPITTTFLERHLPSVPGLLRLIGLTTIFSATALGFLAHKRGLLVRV
Briefly: Inhibition of human recombinant MAOB using p-tyramine as substrate preincubated for 30 mins followed by substrate addition measured for 1 hr by horse-radish peroxidase/amplex red-based fluorometric method.

In data set [4] the target is T4, Cholinesterase (Homo sapiens, UniProt P06276). Put plainly: Inhibition of human recombinant BuChE expressed in HEK293 cells using S-butyrylthiocholine iodide as substrate preincubated for 30 mins followed by substrate addition measured after 30 mins by Ellman's method. The essentials:
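Ellman assay in 0.1 M phosphate buffer pH 8.0 with 0.05 U/mL BuChE and 0.35 mM DTNB. Serial inhibitor dilutions pre-incubated 30 min at 37 °C, then 0.5 mM S-butyrylthiocholine iodide (final) added. Reaction followed at least 30 min at 405 nm. IC50 from dose-response curves; mean ± S.E.M., at least three experiments in triplicate.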

Data set [5] addresses T1, Amine oxidase [flavin-containing] A. Put plainly: Inhibition of human recombinant MAOA using p-tyramine as substrate preincubated for 120 mins followed by substrate addition measured for 1 hr by horse-radish peroxidase/amplex red-based fluorometric method. The essentials:
(§1)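 Time-dependent series: hrMAO-A pre-incubated with increasing inhibitor concentrations for varied times (0–240 min) before addition of p-tyramine. Fluorometric HRP/Amplex UltraRed read-out as in the standard assay (1 mM p-tyramine, pH 7.4 phosphate, ex 530/em 590). IC50 derived from a dose-response curve at each pre-incubation time.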

The nature of data set [6]: Metal chelating activity of the compound assessed as compound-Cu2+ complex formation at 10 uM after 5 mins by UV-Vis spectrophotometric method. The class given is physicochemical. The essentials:
(§2)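 Run in distilled water at room temperature: UV-Vis spectra (220–300 nm, 1 cm quartz) of 10 μM compound with CuSO4 or ZnSO4 at 1–5 μM. Complexation followed at 262 nm. Stoichiometry by Job's method: 21 mixtures, total concentration 10 μM, proportions varied 0–100%.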

Data set [7] has as its target T1, Amine oxidase [flavin-containing] A. Put plainly: Inhibition of human recombinant MAOA using p-tyramine as substrate preincubated for 15 mins followed by substrate addition measured for 1 hr by horse-radish peroxidase/amplex red-based fluorometric method. Summed up: as §1
In data set [8] the target is T4, Cholinesterase. Put plainly: Mixed-type inhibition of human recombinant BuChE expressed in HEK293 cells using S-butyrylthiocholine iodide as substrate preincubated for 30 mins followed by substrate addition measured after 30 mins by Lineweaver-Burk plot analysis.
For data set [9], the target named is T1, Amine oxidase [flavin-containing] A. Put plainly: Inhibition of human recombinant MAOA using p-tyramine as substrate preincubated for 240 mins followed by substrate addition measured for 1 hr by horse-radish peroxidase/amplex red-based fluorometric method. The essentials:
as §1

Data set [10] in a line: Metal chelating activity of the compound assessed as compound-Zn2+ complex formation at 10 uM after 15 hrs by UV-Vis spectrophotometric method. Type of data set: physicochemical. The essentials:
as §2

Data set [11] addresses T1, Amine oxidase [flavin-containing] A. Put plainly: Inhibition of human recombinant MAOA using p-tyramine as substrate preincubated for 60 mins followed by substrate addition measured for 1 hr by horse-radish peroxidase/amplex red-based fluorometric method. Summed up:
as §1

The target in data set [12] is T2, Acetylcholinesterase. Put plainly: Mixed-type inhibition of human recombinant AChE expressed in HEK293 cells using acetylthiocholine iodide as substrate preincubated for 30 mins followed by substrate addition measured after 30 mins by Lineweaver-Burk plot analysis.
For data set [13], the target named is T1, Amine oxidase [flavin-containing] A. Briefly: Inhibition of human recombinant MAOA using p-tyramine as substrate preincubated for 180 mins followed by substrate addition measured for 1 hr by horse-radish peroxidase/amplex red-based fluorometric method. The essentials:
as §1

For data set [14] the target is unchanged. Briefly: Inhibition of human recombinant MAOA using p-tyramine as substrate measured for 1 hr by horse-radish peroxidase/amplex red-based fluorometric method. Summed up:
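Human recombinant MAO-A (360 mU/mL) pre-incubated 30 min at 37 °C with serial inhibitor dilutions. Reaction started with 1 mM p-tyramine, 40 U/mL HRP and 25 μM Amplex UltraRed (final) in 0.25 mM sodium phosphate pH 7.4. Resorufin fluorescence (ex 530/em 590) read continuously ≥1 h. Water controls, no-substrate blanks. IC50 from dose-response curves; mean ± S.E.M., ≥3 experiments in triplicate.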

pIC50, pKi: −log10 of the molar value.

T2 sequence (P22303 whole entry): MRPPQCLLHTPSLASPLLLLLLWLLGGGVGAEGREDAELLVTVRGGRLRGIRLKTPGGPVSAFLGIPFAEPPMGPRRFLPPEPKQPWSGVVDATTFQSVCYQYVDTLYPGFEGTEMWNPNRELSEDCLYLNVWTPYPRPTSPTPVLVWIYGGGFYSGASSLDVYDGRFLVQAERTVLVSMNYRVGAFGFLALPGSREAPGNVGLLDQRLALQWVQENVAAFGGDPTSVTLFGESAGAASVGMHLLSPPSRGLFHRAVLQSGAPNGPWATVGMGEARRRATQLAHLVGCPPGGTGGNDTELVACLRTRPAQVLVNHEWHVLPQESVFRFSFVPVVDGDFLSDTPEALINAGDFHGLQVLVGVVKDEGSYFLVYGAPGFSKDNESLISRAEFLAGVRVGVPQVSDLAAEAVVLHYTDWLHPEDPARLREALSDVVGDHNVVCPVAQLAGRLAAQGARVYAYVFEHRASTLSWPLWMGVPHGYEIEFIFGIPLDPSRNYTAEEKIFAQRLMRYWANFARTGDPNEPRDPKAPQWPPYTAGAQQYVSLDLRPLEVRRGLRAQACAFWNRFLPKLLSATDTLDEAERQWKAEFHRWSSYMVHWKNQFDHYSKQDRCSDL
T4 sequence (P06276 whole entry): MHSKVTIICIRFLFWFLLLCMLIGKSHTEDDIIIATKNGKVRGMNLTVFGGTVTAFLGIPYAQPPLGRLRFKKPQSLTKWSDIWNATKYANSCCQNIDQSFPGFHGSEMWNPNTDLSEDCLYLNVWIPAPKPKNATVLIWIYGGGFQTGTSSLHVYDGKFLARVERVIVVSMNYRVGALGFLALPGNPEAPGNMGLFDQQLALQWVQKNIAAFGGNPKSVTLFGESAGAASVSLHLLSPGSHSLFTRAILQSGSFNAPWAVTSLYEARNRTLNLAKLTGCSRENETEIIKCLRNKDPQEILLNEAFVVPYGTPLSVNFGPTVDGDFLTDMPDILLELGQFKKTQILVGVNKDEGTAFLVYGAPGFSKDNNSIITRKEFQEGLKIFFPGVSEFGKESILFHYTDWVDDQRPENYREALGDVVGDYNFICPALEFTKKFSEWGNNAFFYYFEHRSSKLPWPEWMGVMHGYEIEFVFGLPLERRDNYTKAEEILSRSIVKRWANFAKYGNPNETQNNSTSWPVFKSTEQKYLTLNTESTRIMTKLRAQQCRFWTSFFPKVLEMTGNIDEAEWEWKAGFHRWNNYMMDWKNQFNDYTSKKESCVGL

In the case of `C#CCN(Cc1ccc(O)c2ncccc12)C(C#N)CCC1CCN(Cc2ccccc2)CC1` (centres undefined), the pIC50 was 5.17 in [1], 6.46 at Acetylcholinesterase [2], 4.93 in data set [3] and 5.68 at Cholinesterase [4].

As to `C#CCN(CCC1CCN(Cc2ccccc2)CC1)Cc1ccc2cccc(O)c2n1`, the pIC50 in data set [1] was 4.45; on Acetylcholinesterase [2], 5.39; in data set [3], below 4.00; at Cholinesterase [4] it was 7.10.

Take `C#CCN(Cc1ccc2cccc(O)c2n1)C(C#N)C1CCN(Cc2ccccc2)CC1` (centres undefined): the pIC50 in data set [1] was 4.99; on Acetylcholinesterase [2], 4.19; in data set [3] it was below 4.00; at Cholinesterase [4], 7.52.

Consider `C#CCN(Cc1ccc2cccc(O)c2n1)C(C#N)CCC1CCN(Cc2ccccc2)CC1` (centres undefined), for which the pIC50 in data set [5] was 5.72; in data set [7], 4.68; in data set [1], 5.00 to 5.21; in data set [9] it was 5.96; at Acetylcholinesterase [2], 7.54; in data set [11], 5.42. Besides, the negative logarithm of the IC50 (pIC50) in data set [3] was below 4.00; on Cholinesterase [4] it was 7.41; in [13], 5.80; in data set [14], 3.73. For the same compound, the outcome in data set [6] and in data set [10] was Active. For the same compound, the pKi at Cholinesterase [8] is 7.28; on Acetylcholinesterase [2], 7.82; at Acetylcholinesterase [12] it was 7.83; at Cholinesterase [4], 7.28.

With `C#CCN(Cc1ccc2cccc(O)c2n1)CC1CCN(Cc2ccccc2)CC1`, the pIC50 in data set [1] is 4.33; on Acetylcholinesterase [2] it was 5.01; in [3], below 4.00; at Cholinesterase [4], 7.19.

`C#CCN(CCCC1CCN(Cc2ccccc2)CC1)Cc1ccc2cccc(O)c2n1`: the pIC50 was 4.43 in data set [1], 5.82 on Acetylcholinesterase [2], below 4.00 in data set [3] and 7.64 at Cholinesterase [4].

`C#CCN(Cc1ccc2cccc(O)c2n1)C(C#N)CC1CCN(Cc2ccccc2)CC1` (centres undefined): the pIC50 in [1] was 4.91; on Acetylcholinesterase [2], 5.48; in data set [3], below 4.00; at Cholinesterase [4], 8.70.

For the compound `C#CCN(C)CCCOc1ccc(Cl)cc1Cl` [CLORGILINE], the pIC50 on Acetylcholinesterase [2] and on Cholinesterase [4] was below 3.30 throughout.

For `C#CCN(C)[C@H](C)Cc1ccccc1` [SELEGILINE], the pIC50 at Acetylcholinesterase [2] and on Cholinesterase [4] was below 3.30 each time.

Broadly, the pIC50 is the negative decadic logarithm of the IC50, by convention in mol/L. By pKi is commonly meant the Ki on a negative log10 scale, so that one unit is a factor of ten.
